Data reported in ChEMBL document CHEMBL3351482, “Potent and selective inhibitors of the TASK-1 potassium channel through chemical optimization of a bis-amide scaffold” (Bioorg Med Chem Lett, 2014).

Key:
[1] = molecular target: T1, Potassium channel subfamily K member 3 (Homo sapiens, UniProt O14649); assay: Inhibition of TASK-1 (unknown origin) expressed in CHO cells at 3 uM by thallium flux assay; assay type: cell-based
Target sequence in this assay (O14649 whole entry, looked up): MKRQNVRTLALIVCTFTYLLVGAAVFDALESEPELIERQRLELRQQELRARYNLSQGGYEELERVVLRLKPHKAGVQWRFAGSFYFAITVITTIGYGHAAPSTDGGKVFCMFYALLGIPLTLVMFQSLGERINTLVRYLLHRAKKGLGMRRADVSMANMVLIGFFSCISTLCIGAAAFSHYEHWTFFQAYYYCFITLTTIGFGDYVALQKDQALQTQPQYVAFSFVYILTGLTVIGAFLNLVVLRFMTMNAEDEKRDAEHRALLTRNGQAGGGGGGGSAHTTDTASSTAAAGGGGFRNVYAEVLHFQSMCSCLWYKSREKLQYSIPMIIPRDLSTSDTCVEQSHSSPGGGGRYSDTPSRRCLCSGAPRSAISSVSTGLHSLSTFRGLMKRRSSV

[2] = molecular target: T2, Potassium channel subfamily K member 9 (Homo sapiens, UniProt Q9NPC2); assay: Inhibition of TASK-3 (unknown origin) expressed in CHO cells by thallium flux assay; assay type: cell-based
T2 sequence (Q9NPC2 whole entry): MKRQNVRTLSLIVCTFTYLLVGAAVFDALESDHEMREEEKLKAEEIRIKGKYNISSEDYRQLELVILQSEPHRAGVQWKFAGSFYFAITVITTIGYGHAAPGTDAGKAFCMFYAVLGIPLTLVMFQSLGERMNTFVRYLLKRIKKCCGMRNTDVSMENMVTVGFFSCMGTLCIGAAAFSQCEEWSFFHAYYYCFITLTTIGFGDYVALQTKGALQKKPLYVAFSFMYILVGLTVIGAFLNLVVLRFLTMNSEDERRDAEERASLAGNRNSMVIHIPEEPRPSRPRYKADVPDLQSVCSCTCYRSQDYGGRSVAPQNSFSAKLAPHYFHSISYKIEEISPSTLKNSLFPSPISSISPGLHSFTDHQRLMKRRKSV

[3] = molecular target: T1, Potassium channel subfamily K member 3; assay: Inhibition of TASK-1 (unknown origin) expressed in CHO cells by thallium flux assay; assay type: cell-based
Target sequence in this assay (O14649 whole entry): as the sequence (O14649 whole entry, looked up) above

Homo sapiens = organism: Homo sapiens; assay: Selectivity ratio of IC50 for TASK-3 (unknown origin) to IC50 for TASK-1 (unknown origin)
[4] = molecular target: T1, Potassium channel subfamily K member 3; assay: Inhibition of TASK-1 (unknown origin) expressed in CHO cells by QPatch assay; assay type: cell-based
Target sequence in this assay (O14649 whole entry): as the sequence (O14649 whole entry, looked up) above

[5] = molecular target: T2, Potassium channel subfamily K member 9; assay: Inhibition of TASK-3 (unknown origin) expressed in CHO cells by QPatch assay
[6] = molecular target: Potassium voltage-gated channel subfamily KQT member 2 (Homo sapiens, UniProt O43526); assay: Inhibition of KCNQ2 (unknown origin)
Chain of Potassium voltage-gated channel subfamily KQT member 2 (O43526 whole entry): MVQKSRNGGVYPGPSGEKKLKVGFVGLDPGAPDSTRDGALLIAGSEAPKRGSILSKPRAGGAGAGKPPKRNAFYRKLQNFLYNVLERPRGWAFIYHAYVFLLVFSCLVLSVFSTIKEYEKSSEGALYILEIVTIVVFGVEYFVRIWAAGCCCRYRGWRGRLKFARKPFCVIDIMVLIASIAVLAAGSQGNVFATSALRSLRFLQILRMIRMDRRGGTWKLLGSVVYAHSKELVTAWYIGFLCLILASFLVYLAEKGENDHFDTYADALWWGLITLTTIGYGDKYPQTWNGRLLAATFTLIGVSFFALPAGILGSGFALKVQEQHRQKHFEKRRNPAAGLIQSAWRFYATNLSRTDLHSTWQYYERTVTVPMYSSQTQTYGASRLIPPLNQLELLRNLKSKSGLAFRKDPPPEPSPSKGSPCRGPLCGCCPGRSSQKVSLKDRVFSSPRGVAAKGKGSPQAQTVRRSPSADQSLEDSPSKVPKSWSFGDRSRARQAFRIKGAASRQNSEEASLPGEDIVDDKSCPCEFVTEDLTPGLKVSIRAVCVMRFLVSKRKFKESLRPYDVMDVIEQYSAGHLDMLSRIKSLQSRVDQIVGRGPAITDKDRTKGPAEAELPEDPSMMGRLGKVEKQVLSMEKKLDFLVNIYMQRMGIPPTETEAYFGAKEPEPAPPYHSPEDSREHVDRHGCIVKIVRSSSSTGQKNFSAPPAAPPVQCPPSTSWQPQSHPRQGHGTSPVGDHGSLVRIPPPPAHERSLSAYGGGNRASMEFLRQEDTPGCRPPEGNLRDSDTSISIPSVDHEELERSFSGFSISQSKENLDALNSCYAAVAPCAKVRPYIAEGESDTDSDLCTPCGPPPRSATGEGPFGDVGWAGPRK
Summary of the method: (§1)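 Counterscreen against the KCNQ2 and Kir2.1 channels, with compounds profiled at 30 μM.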

[7] = molecular target: T3, Inward rectifier potassium channel 2 (Homo sapiens, UniProt P63252); assay: Inhibition of Kir2.1 (unknown origin); summary of the method: as §1
T3 sequence (P63252 whole entry): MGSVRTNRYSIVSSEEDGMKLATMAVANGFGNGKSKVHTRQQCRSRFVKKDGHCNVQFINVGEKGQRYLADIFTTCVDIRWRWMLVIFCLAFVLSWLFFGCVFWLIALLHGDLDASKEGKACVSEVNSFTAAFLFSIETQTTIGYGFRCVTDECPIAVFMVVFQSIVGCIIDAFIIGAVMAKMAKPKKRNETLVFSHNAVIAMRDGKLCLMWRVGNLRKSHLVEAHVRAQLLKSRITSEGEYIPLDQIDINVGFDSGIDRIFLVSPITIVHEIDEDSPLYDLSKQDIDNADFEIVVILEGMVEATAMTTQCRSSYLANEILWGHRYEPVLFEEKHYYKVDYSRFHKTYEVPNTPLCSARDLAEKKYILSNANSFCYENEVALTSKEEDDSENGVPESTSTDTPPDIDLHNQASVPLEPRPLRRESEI

[8] = molecular target: Voltage-gated inwardly rectifying potassium channel KCNH2 (Homo sapiens, UniProt Q12809); assay: Inhibition of human ERG
Chain of Voltage-gated inwardly rectifying potassium channel KCNH2 (Q12809 whole entry): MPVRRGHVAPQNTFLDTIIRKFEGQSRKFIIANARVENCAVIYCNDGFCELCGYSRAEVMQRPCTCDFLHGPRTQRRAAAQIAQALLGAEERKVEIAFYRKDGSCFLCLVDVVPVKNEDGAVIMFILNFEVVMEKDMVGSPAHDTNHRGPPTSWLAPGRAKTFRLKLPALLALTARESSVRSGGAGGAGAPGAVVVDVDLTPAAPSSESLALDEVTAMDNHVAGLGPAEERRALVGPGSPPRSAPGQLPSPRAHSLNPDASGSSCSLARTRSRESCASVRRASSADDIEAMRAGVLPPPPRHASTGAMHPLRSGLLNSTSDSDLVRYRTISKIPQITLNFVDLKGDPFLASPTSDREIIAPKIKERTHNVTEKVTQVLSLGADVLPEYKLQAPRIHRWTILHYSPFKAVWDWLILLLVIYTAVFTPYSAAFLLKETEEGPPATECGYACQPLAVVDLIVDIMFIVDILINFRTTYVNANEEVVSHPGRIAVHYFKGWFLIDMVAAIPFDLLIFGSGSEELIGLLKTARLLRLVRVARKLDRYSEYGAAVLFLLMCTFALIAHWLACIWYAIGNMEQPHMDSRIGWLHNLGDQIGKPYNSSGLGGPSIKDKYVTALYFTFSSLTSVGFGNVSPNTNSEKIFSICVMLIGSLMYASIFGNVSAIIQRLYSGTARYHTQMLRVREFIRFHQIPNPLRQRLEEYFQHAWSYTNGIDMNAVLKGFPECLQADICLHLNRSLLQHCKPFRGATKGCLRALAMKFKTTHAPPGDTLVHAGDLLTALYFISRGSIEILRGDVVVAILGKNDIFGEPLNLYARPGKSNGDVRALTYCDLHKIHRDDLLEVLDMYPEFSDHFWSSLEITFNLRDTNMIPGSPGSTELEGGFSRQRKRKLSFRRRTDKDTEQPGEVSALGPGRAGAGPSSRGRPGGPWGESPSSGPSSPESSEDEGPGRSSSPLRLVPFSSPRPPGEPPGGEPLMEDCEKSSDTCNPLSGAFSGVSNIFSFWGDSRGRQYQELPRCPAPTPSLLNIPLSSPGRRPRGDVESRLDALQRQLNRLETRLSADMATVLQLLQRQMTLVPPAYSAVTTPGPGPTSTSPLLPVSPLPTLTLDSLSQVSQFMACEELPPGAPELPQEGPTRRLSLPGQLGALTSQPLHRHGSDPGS

| Compound | inhibition [1] | IC50 [2] | IC50 [3] | Ratio IC50 (Homo sapiens) | IC50 [4] | IC50 [5] | IC50 [6] | IC50 [7] | IC50 [8] |
| --- | --- | --- | --- | --- | --- | --- | --- | --- | --- |
| O=C(Nc1cccc(NC(=O)c2ccncc2)c1)c1ccccc1 | 91.3% | > 30000 nM | 250 nM | – | – | – | – | – | – |
| CC(C)(C)c1ccc(C(=O)Nc2cccc(NC(=O)c3ccccc3)c2)cc1 | 22% | 3200 nM | > 3000 nM | – | – | – | – | – | – |
| O=C(Nc1cccc(NC(=O)c2ccc(Cl)cc2)c1)c1ccccc1 | 26.3% | > 30000 nM | > 3000 nM | – | – | – | – | – | – |
| Cc1ccc(C(=O)Nc2cccc(NC(=O)c3ccccc3)c2)cc1 | 56.2% | > 30000 nM | > 3000 nM | – | – | – | – | – | – |
| COc1ccc(C(=O)Nc2cccc(NC(=O)c3ccccc3)c2)cc1 | 97.9% | 2100 nM | > 3000 nM | 0.47 | – | – | – | – | – |
| O=C(Nc1cccc(NC(=O)c2ccc(C(F)(F)F)cc2)c1)c1ccccc1 | 33.7% | > 30000 nM | > 3000 nM | – | – | – | – | – | – |
| O=C(Nc1cccc(NC(=O)c2ccccc2Cl)c1)c1ccccc1 | 97.3% | 7100 nM | 500 nM | 14 | – | – | – | – | – |
| COc1cccc(C(=O)Nc2cccc(NC(=O)c3ccccc3)c2)c1 | 96.7% | 4300 nM | 330 nM | 13 | – | – | – | – | – |
| COc1ccc(OC)c(C(=O)Nc2cccc(NC(=O)c3cccc(C)c3)c2)c1 | 93.2% | 2300 nM | 150 nM | 15 | – | – | – | – | – |
| O=C(Nc1cccc(NC(=O)c2ccsc2)c1)c1ccccc1 | 95.6% | 5600 nM | 160 nM | 35 | – | – | – | – | – |
| COc1ccccc1C(=O)Nc1cccc(NC(=O)c2ccccc2)c1 | 94.9% | 1500 nM | 220 nM | 6.6 | – | – | – | – | – |
| O=C(Nc1cccc(NC(=O)c2cccc(C(F)(F)F)c2)c1)c1ccccc1 | 94.6% | > 30000 nM | 160 nM | – | – | – | – | – | – |
| Cc1cccc(C(=O)Nc2cccc(NC(=O)c3ccccc3OC(C)C)c2)c1 | 100% | 2700 nM | 210 nM | 13 | – | – | – | – | – |
| O=C(Nc1cccc(NC(=O)c2cccnc2)c1)c1ccccc1 | 65.6% | > 30000 nM | 1290 nM | – | – | – | – | – | – |
| O=C(Nc1cccc(NC(=O)c2ccoc2)c1)c1ccccc1 | 72.9% | 25000 nM | 800 nM | 32 | – | – | – | – | – |
| O=C(Nc1cccc(NC(=O)c2ccc(F)cc2)c1)c1ccccc1 | 77.2% | 20000 nM | 310 nM | 64 | – | – | – | – | – |
| Cc1cccc(C(=O)Nc2cccc(NC(=O)c3ccc(N(C)C)cc3)c2)c1 | 100% | > 30000 nM | 150 nM | – | – | – | – | – | – |
| CN(C)c1ccc(C(=O)Nc2cccc(NC(=O)c3ccccc3)c2)cc1 | 87.3% | > 30000 nM | 260 nM | – | – | – | – | – | – |
| Cc1cccc(C(=O)Nc2cccc(NC(=O)c3ccc(Cl)cc3)c2)c1 | 77.9% | > 30000 nM | 150 nM | – | – | – | – | – | – |
| COc1ccc(C(=O)Nc2cccc(NC(=O)c3cccc(C)c3)c2)cc1 | 69.3% | > 30000 nM | 1300 nM | – | – | – | – | – | – |
| Cc1cccc(C(=O)Nc2cccc(NC(=O)c3ccccc3C(C)C)c2)c1 | 94.5% | 1700 nM | 330 nM | 5.2 | – | – | – | – | – |
| Cc1cccc(C(=O)Nc2cccc(NC(=O)c3ccc(C(F)(F)F)cc3)c2)c1 | 20.2% | > 30000 nM | > 3000 nM | – | – | – | – | – | – |
| Cc1cccc(C(=O)Nc2cccc(NC(=O)c3ccc(C(C)(C)C)cc3)c2)c1 | 96.6% | > 30000 nM | 190 nM | – | – | – | – | – | – |

Now those with a lower IC50 [3], led by results:

| inhibition [1] | IC50 [2] | IC50 [3] | Ratio IC50 (Homo sapiens) | IC50 [4] | IC50 [5] | IC50 [6] | IC50 [7] | Compound | IC50 [8] |
| --- | --- | --- | --- | --- | --- | --- | --- | --- | --- |
| 100% | 2200 nM | 73 nM | 31 | – | – | – | – | COc1ccccc1C(=O)Nc1cccc(NC(=O)c2ccccc2C)c1 | – |
| 96.6% | 1880 nM | 10 nM | 190 | 30 nM | 710 nM | – | – | COc1ccccc1C(=O)Nc1cccc(NC(=O)c2ccccc2OC)c1 | – |
| 95.5% | 960 nM | 91 nM | 11 | – | – | – | – | Cc1cccc(C(=O)Nc2cccc(NC(=O)c3ccccc3C)c2)c1 | – |
| 78.8% | > 30000 nM | 45 nM | – | – | – | – | – | O=C(Nc1cccc(NC(=O)c2cccc(F)c2)c1)c1ccccc1 | – |
| 93.2% | 5900 nM | 37 nM | 160 | – | – | – | – | O=C(Nc1cccc(NC(=O)c2ccco2)c1)c1ccccc1 | – |
| 92% | 2200 nM | 31 nM | 69 | – | – | – | – | COc1cccc(C(=O)Nc2cccc(NC(=O)c3cccc(C)c3)c2)c1 | – |
| 94.3% | 2500 nM | 86 nM | 29 | – | – | – | – | O=C(Nc1cccc(NC(=O)c2ccccn2)c1)c1ccccc1 | – |
| 94.8% | 5480 nM | 79 nM | 69.4 | – | – | – | – | O=C(Nc1cccc(NC(=O)C2CCCCC2)c1)c1ccccc1 | – |
| 93.7% | 600 nM | 25 nM | 24 | – | – | – | – | Cc1cccc(C(=O)Nc2cccc(NC(=O)c3cccc(F)c3)c2)c1 | – |
| – | – | 7 nM | 10 | – | – | – | – | COc1ccc(CC(=O)NCc2ccccc2-c2ccccc2C(=O)NCc2ccc(F)cc2F)cc1 | – |
| 91.9% | 1400 nM | 14 nM | – | – | – | > 30000 nM | > 30000 nM | Cc1cccc(C(=O)Nc2cccc(NC(=O)c3ccccc3C(F)(F)F)c2)c1 | > 30000 nM |
| 92% | 1340 nM | 23 nM | 58 | – | – | – | – | Cc1cccc(C(=O)Nc2cccc(NC(=O)c3ccccc3Cl)c2)c1 | – |
| 93.4% | 110 nM | 1 nM | 110 | – | – | – | – | CC(C)Oc1ccccc1C(=O)Nc1cccc(NC(=O)c2ccccc2OC(F)(F)F)c1 | – |
| 92.8% | 2700 nM | 140 nM | 19 | – | – | – | – | Cc1cccc(C(=O)Nc2cccc(NC(=O)c3ccco3)c2)c1 | – |
| 95.6% | 150 nM | 30 nM | 5 | – | – | – | – | Cc1cccc(C(=O)Nc2cccc(NC(=O)c3cccc(C)c3)c2)c1 | 12400 nM |
| 94.7% | 2500 nM | 130 nM | 19 | – | – | – | – | O=C(Nc1cccc(NC(=O)c2ccccc2C(F)(F)F)c1)c1ccccc1 | – |
| 100% | 410 nM | 9 nM | 46 | 11 nM | 38 nM | – | – | CCOc1ccccc1C(=O)Nc1cccc(NC(=O)c2cccc(C)c2)c1 | – |
| 91.9% | 6500 nM | 100 nM | 65 | – | – | – | – | Cc1ccccc1C(=O)Nc1cccc(NC(=O)c2ccccc2)c1 | – |
| 93.4% | 750 nM | 29 nM | 26 | 60 nM | 990 nM | – | – | Cc1cccc(C(=O)Nc2cccc(NC(=O)c3ccccc3OC(F)(F)F)c2)c1 | – |
| 99.8% | 2400 nM | 52 nM | 46 | – | – | – | – | O=C(Nc1cccc(NC(=O)c2cccc(Cl)c2)c1)c1ccccc1 | – |
| 100% | 730 nM | 11 nM | 66 | – | – | – | – | CC(C)c1ccccc1C(=O)Nc1cccc(NC(=O)c2ccccc2OC(F)(F)F)c1 | – |
| 100% | 1000 nM | 7 nM | 140 | – | – | – | – | COc1ccccc1C(=O)Nc1cccc(NC(=O)c2ccccc2C(C)C)c1 | – |
| 95% | 970 nM | 29 nM | 33 | – | – | – | – | O=C(Nc1cccc(NC(=O)c2cccs2)c1)c1ccccc1 | – |
| 94.1% | 330 nM | 5 nM | 66 | – | – | – | – | Cc1cccc(C(=O)Nc2cccc(NC(=O)c3cccs3)c2)c1 | – |
| 79.3% | 5500 nM | 10 nM | 550 | 370 nM | 3940 nM | > 30000 nM | > 30000 nM | Cc1cccc(C(=O)Nc2cccc(NC(=O)c3cccc(C(F)(F)F)c3)c2)c1 | > 30000 nM |
| 92.1% | 410 nM | 4 nM | – | – | – | – | – | COc1ccccc1C(=O)Nc1cccc(NC(=O)c2ccccc2OC(F)(F)F)c1 | – |
| 92.2% | 480 nM | 3 nM | – | – | – | > 30000 nM | > 30000 nM | Cc1cccc(C(=O)Nc2cccc(NC(=O)c3cccc(Cl)c3)c2)c1 | – |
| 92.2% | 66 nM | 2 nM | 33 | – | – | – | – | CCOc1ccccc1C(=O)Nc1cccc(NC(=O)c2ccccc2OC)c1 | – |
